Laboratory results published in ChEMBL document CHEMBL3992520, “Development of the First Two-Pore Domain Potassium Channel TWIK-Related K+ Channel 1-Selective Agonist Possessing in Vivo Antinociceptive Activity” (J Med Chem, 2017).

Tests used:
Mus musculus [1] = experiment: Antinociceptive activity in wild-type C57Bl/6J mouse assessed as increase in thermal-stimulus induced paw withdrawal latency at 60 mg/kg, sc measured after 30 mins by hot plate method relative to control; type: functional
Summary of the method: (§1)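 TREK-1−/− and wild-type C57Bl/6J littermates came from heterozygous crosses, n=7. Dose was 60 mg/kg s.c. The 52 °C hotplate measured paw-lick latency, 30 s cut-off, with baseline from two stable pre-dose latencies.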

Mus musculus [2] = experiment: Antinociceptive activity in wild-type C57Bl/6J mouse assessed as increase in thermal-stimulus induced paw withdrawal latency at 60 mg/kg, sc measured after 45 mins by hot plate method relative to control; type: functional; summary of the method: as §1
Mus musculus [3] = experiment: Antinociceptive activity in TREK1 deficient C57Bl/6J mouse assessed as increase in thermal-stimulus induced paw withdrawal latency at 60 mg/kg, sc measured after 30 mins by hot plate method relative to control; type: functional; summary of the method: as §1
Mus musculus [4] = experiment: Antinociceptive activity in TREK1 deficient C57Bl/6J mouse assessed as increase in thermal-stimulus induced paw withdrawal latency at 60 mg/kg, sc measured after 45 mins by hot plate method relative to control; type: functional; summary of the method: as §1
Mus musculus [5] = experiment: In vivo activation of TREK1 in C57Bl/6J mouse assessed as increase in thermal-stimulus induced paw withdrawal latency at 60 mg/kg, sc measured after 30 mins by hot plate method relative to control; type: functional; summary of the method: as §1
Mus musculus [6] = experiment: In vivo activation of TREK1 in C57Bl/6J mouse assessed as increase in thermal-stimulus induced paw withdrawal latency at 60 mg/kg, sc measured after 45 mins by hot plate method relative to control; type: functional; summary of the method: as §1
Mus musculus [7] = experiment: Antinociceptive activity in CD1 mouse assessed as increase in thermal-stimulus induced paw withdrawal latency at 3 mg/kg, sc measured after 30 mins by hot plate method relative to control; type: functional
Summary of the method: (§2)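 Male CD1 mice (20–25 g), groups of 8, scored blind. After 5 min on a room-temperature plate, mice are placed on a 52 °C hotplate. Latency is the time to licking of fore- or hindpaws or flicking of hindpaws, with a 30 s cut-off. Two consecutive stable baseline latencies are taken, then latency is read 30 and 45 min after s.c. injection. % effect = (post − pre)/pre × 100.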

Mus musculus [8] = experiment: Antinociceptive activity in CD1 mouse assessed as increase in thermal-stimulus induced paw withdrawal latency at 3 mg/kg, sc measured after 45 mins by hot plate method relative to control; type: functional; summary of the method: as §2
[9] = molecular target: T1, Potassium channel subfamily K member 2 (Bos taurus) (UniProt Q8HY88); experiment: Agonist activity at TREK1 in bovine AZF cells assessed as increase in K+ current at 40 uM by whole-cell patch clamp method relative to control; type: cell-based
T1 sequence (whole entry): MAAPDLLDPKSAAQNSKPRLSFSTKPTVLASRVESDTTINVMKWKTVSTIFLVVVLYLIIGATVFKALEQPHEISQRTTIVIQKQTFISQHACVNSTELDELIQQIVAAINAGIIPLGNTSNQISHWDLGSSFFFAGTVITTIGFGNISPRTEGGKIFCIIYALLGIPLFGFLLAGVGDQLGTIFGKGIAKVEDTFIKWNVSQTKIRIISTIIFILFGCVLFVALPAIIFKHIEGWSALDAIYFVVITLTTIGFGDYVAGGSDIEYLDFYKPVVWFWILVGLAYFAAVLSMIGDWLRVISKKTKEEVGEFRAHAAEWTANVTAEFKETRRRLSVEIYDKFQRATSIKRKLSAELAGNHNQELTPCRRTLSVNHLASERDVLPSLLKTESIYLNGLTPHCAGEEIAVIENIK

[10] = molecular target: T2, Potassium channel subfamily K member 2 (Homo sapiens) (UniProt O95069); experiment: Agonist activity at human TREK1 expressed in HEK293 cells assessed as increase in K+ current at 20 uM measured at +60 mV by whole-cell patch clamp method relative to control; type: cell-based
T2 sequence (whole entry): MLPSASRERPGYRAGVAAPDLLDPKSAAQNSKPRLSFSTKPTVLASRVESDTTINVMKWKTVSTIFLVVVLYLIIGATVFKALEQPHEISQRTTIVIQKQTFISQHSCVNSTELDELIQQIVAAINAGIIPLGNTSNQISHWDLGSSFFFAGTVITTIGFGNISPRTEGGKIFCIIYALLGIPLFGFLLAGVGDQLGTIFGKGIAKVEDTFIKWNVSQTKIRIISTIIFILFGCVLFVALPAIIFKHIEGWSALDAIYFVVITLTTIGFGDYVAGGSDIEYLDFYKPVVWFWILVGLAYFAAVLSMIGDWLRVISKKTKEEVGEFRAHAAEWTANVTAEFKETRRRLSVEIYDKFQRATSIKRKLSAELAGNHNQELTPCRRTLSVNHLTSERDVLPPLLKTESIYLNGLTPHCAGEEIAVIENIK
Summary of the method: (§3)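 Human TREK-1 (kcnk2) in pIRES2-eGFP was stably expressed in HEK-293 cells under G418 selection, and cells were used 4–48 h after plating. Bath (mM): 140 NaCl, 10 TEA-Cl, 5 KCl, 3 MgCl2, 1 CaCl2, 10 HEPES, pH 7.4. Pipette (mM): 155 KCl, 3 MgCl2, 5 EGTA, 10 HEPES, pH 7.2. Holding was −80 mV, with a step to −100 mV then a 400 ms ramp to +60 mV every 5 s. Read-out was the ratio Imax/I0 taken from I/V curves. Stocks were 20 mM in DMSO.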

Mus musculus [11] = experiment: Antinociceptive activity in CD1 mouse assessed as inhibition of acetic acid-induced writhes at 10 mg/kg, sc pretreated for 15 mins followed by acetic acid challenge measured within 20 mins relative to control; type: functional
Summary of the method: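 Male CD1 mice (20-25 g), n=8 per group, dosed at 10 mg/kg s.c. or with vehicle (5% Tween 80 in 0.9% saline). Dosing was 15 min before i.p. 0.6% acetic acid (10 mL/kg). Abdominal writhes were counted for 20 min. Effect = (mean control writhes − mean test writhes)/mean control writhes ×100.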

[12] = Half life in rat liver microsomes at 40 mM in presence of NADPH-cofactor by HPLC analysis; type: ADME, microsome
Mus musculus [13] = experiment: Antinociceptive activity in CD1 mouse assessed as increase in thermal-stimulus induced paw withdrawal latency at 60 mg/kg, sc measured after 30 mins by hot plate method relative to control; type: functional
Summary of the method: (§4)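 Male CD1 mice (20-25 g), n=8 per group, given 60 mg/kg s.c. After 5 min acclimatization on a plate at room temperature, mice were placed on a 52 °C hotplate. Latency to forepaw or hindpaw licking or hindpaw flicking was recorded, with a 30 s cut-off. Latency was taken after two consecutive stable baselines, then 30 and 45 min post-dose. Effect = (postdrug − predrug latency)/predrug latency ×100.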

Mus musculus [14] = experiment: Antinociceptive activity in CD1 mouse assessed as increase in thermal-stimulus induced paw withdrawal latency at 60 mg/kg, sc measured after 45 mins by hot plate method relative to control; type: functional; summary of the method: as §4
Liver = experiment: Drug metabolism in rat liver microsomes assessed as (E)-2-cyano-3-(1H-indol-2-yl)acrylic acid formation at 40 mM in presence of NADPH-cofactor measured after 24 hrs by HPLC analysis; type: ADME, microsome; settings: 40000 µM
Summary of the method: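 Incubation mix: rat liver microsomes (20 mg/mL stock), phosphate buffer pH 7.4 and NADPH (40 mM stock). Drug was added from a 40 mM DMSO stock. Samples were vortexed and incubated at 37 °C with stirring.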

[15] = molecular target: Potassium channel subfamily K member 9 (Homo sapiens) (UniProt Q9NPC2); experiment: Agonist activity at TASK3 (unknown origin) expressed in HEK293 cells assessed as increase in K+ current at 10 uM measured at +60 mV by whole-cell patch clamp method relative to control; type: cell-based
Potassium channel subfamily K member 9 (Homo sapiens), sequence (Q9NPC2 whole entry): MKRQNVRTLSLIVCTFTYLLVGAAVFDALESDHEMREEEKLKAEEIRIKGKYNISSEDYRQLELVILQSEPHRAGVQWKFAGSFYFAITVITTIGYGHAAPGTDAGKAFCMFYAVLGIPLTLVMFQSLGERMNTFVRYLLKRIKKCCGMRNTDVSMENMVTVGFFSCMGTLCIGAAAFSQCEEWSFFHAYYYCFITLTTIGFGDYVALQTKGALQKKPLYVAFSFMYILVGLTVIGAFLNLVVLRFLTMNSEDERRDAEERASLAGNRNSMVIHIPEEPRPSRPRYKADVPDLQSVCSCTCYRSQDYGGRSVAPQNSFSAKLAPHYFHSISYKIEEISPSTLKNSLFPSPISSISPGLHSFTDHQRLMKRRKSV

[16] = molecular target: T3, Potassium channel subfamily K member 4 (Homo sapiens) (UniProt Q9NYG8); experiment: Agonist activity at TRAAK (unknown origin) expressed in HEK293 cells assessed as increase in K+ current at 10 uM measured at +60 mV by whole-cell patch clamp method relative to control; type: cell-based
T3 sequence (whole entry): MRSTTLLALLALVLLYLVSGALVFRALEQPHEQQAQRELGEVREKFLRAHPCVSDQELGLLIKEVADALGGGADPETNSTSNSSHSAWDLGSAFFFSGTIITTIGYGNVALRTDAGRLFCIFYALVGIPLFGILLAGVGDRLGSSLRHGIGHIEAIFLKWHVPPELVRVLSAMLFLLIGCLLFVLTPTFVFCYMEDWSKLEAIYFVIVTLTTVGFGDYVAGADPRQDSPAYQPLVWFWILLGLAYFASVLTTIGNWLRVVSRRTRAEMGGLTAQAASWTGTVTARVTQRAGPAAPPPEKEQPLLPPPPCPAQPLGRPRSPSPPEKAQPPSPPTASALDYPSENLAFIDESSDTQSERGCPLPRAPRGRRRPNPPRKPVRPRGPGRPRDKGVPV

[17] = molecular target: T2, Potassium channel subfamily K member 2 (Homo sapiens); experiment: Agonist activity at human TREK1 expressed in HEK293 cells assessed as increase in K+ current at 10 uM measured at +60 mV by whole-cell patch clamp method relative to control; type: cell-based; summary of the method: as §3
[18] = molecular target: T4, Potassium channel subfamily K member 10 (Homo sapiens) (UniProt P57789); experiment: Agonist activity at TREK-2 (unknown origin) expressed in HEK293 cells assessed as increase in K+ current at 10 uM measured at +60 mV by whole-cell patch clamp method relative to control; type: cell-based
T4 sequence (whole entry): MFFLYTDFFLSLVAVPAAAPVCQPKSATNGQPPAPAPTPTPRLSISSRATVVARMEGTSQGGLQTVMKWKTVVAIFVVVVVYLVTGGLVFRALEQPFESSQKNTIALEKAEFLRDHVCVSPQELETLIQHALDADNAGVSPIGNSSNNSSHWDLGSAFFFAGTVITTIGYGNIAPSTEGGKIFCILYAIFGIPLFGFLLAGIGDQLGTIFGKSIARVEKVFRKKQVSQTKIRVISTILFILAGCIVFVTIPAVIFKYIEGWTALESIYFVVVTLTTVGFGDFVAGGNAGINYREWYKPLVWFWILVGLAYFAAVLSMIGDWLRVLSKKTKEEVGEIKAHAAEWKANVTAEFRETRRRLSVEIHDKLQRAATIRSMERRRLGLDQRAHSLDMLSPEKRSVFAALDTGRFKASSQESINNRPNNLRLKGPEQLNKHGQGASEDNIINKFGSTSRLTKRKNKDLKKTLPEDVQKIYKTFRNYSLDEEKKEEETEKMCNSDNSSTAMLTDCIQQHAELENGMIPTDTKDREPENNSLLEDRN

Compound | Activity (Mus musculus [1]) | Activity (Mus musculus [2]) | Activity (Mus musculus [3]) | Activity (Mus musculus [4]) | Activity (Mus musculus [5]) | Activity (Mus musculus [6]) | Activity (Mus musculus [7]) | Activity (Mus musculus [8]) | fold change (FC) [9] | fold change (FC) [10] | inhibition in vivo at 10 mg/kg (Mus musculus [11]) | half-life [12] | Activity (Mus musculus [13]) | Activity (Mus musculus [14]) | Drug metabolism (Liver) | fold change (FC) [15] | fold change (FC) [16] | fold change (FC) [17] | fold change (FC) [18]
CN1CC[C@]23c4c5ccc(O)c4O[C@H]2[C@@H](O)C=C[C@H]3[C@H]1C5 [MORPHINE] | 98.6% | 124.5% | 86.7% | 94.6% | 12.6% | 24.3% | 185% | 159.7% |  |  |  |  |  |  |  |  |  |  | 
O=C(O)/C=C/c1ccc(O)c(O)c1 |  |  |  |  |  |  |  |  | 1 |  |  |  |  |  |  |  |  |  | 
CCOC(=O)/C(C#N)=C/c1cc2ccccc2[nH]1 |  |  |  |  |  |  |  |  |  | 4.71 | 88.4% | < 4 min | 33.3% | 32.7% | Metabolite_Detected |  |  |  | 
N#C/C(=C\c1cc2ccccc2[nH]1)C(=O)Nc1ccccc1 | 27.9% | 39.2% | 18.7% | 51.2% | 33% | 0% |  |  |  |  | 52% |  | 49.5% | 49.5% |  | 1.2 | 0.9 | 2.16 to 2.2 | 1.6
